High-throughput results: PubChem BioAssay, The Scripps Research Institute Molecular Screening Center
Compounds with a hit are over-represented: about 3% of the library has one in this group of screens.
5HT1a antag – 5-HT1a (human) receptor antagonism. P08908. AID 612. CHO 5-HT1a Ga15 NFAT-bla reporter, antagonist mode. inhibition, % at 10 µM. hit rate 0.68% among 62,000;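 active = inhibition above the mean of all tested compounds plus 3 SD, cut at about 43% in these data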;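 also: receptor stimulated by 5-CT agonist at 100 nM near EC80; beta-lactamase reporter measured by ratiometric fluorescence of a cleavable substrate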
HTR1E agonist – activates the human 5-HT1E serotonin receptor | P28566 | CHO 5-HT1E Ga15 NFAT-bla reporter, FRET; 0% DMSO wells, 100% control agonist wells | activation, % at 6 µM | hit rate 0.69% among 65,000;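 active = activation above a set limit, the screen-wide mean activation plus 3 SD, cut at about 8.5% in these data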
5HT1E antag – 5-HT1E (human) receptor antagonism. hit rate 0.99% among 65,000. CHO 5-HT1E Ga15 NFAT-bla reporter, FRET, antagonist. inhibition, % at 6 µM;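 active = inhibition above a set limit, the mean inhibition across every tested compound plus 3 SD, cut at about 29% in these data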;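 also: signal is the 460 over 535 nm emission ratio of beta-lactamase substrate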
S1P3 agonist – S1P3 (human) receptor agonism. Q99500. activation, % at 4.5 µM. AID 373. hit rate 0.1% among 60,000. S1P3 NFAT-BLA reporter cells, FRET ratio; relative to 1 µM S1P, basal subtracted;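 active = activation above the screen-wide mean plus 3 SD, cut at about 4.5% in these data, passing the limit was not always enough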
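Measure – % activation relative to 1 µM S1P (100%), per plate · System – stable CHO line with human S1P3, Gα16, NFAT-BLA reporter · Timing – cells plated overnight, compound 4 h 37 °C, substrate 2 h RT · Technique – fluorescent BLA substrate, ex 405 nm, em 460/535 nm ratio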
S1P1 ag-PAM – agonists and agonism potentiators of human S1P1 receptor. activation, % at 9.5 µM. hit rate 0.57% among 56,000. P21453. S1P1 CRE-bla cells, forskolin, beta-lactamase FRET, potentiator mode; S1P1 agonist co-added at EC20, 2 nM; 100% = saturating reference agonist, 0% = basal. AID 449;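 active = activation above a cutoff set at the mean activation of all tested compounds plus 3 SD, cut at about 54% in these data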;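 also: forskolin at 4 µM as EC80 and the EC20 agonist is SEW2871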
Target sequence (P21453 whole entry, looked up): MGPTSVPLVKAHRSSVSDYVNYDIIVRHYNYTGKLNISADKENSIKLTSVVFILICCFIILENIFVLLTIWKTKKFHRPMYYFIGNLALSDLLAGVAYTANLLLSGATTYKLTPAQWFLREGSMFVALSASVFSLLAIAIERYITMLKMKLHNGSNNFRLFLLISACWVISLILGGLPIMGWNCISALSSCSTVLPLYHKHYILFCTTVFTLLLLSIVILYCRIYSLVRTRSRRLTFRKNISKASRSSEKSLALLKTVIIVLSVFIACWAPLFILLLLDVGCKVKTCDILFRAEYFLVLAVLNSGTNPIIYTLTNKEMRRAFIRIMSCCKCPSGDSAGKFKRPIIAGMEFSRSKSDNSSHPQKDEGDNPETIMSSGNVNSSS
5HT1a ag – 5-HT1a (human) receptor agonism. activation, % at 10 µM. CHO 5-HT1a Ga15 NFAT-bla reporter, FRET ratio; 0% basal, 100% maximal reference agonist. P08908. hit rate 0.56% among 65,000;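 active = activation above the screen-wide mean activation plus 3 SD, cut at about 19% in these data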
Numbers stand for hits.

Screening CCn1c(SCC(=O)Nc2nc3ccc(C)cc3s2)nc2c(c1=O)SC(C)C2 (configuration not stated) returned 5HT1a antag inactive, HTR1E agonist inactive, 5HT1E antag inactive, S1P3 agonist inactive, S1P1 ag-PAM 55 and 5HT1a ag inactive.
Screening Cc1ccc(S(=O)(=O)N2CCCC(C(=O)NCCc3ccc4c(c3)OCO4)C2)cc1 (configuration not stated) returned 5HT1a antag inactive, HTR1E agonist inactive, 5HT1E antag inactive, S1P3 agonist inactive, S1P1 ag-PAM inactive and 5HT1a ag inactive.
Screening O=c1c2cc(N3CCOCC3)ccc2[nH]c(=S)n1CCCN1CCCC1 returned 5HT1a antag inactive, HTR1E agonist 9.6, 5HT1E antag inactive and 5HT1a ag inactive.
For Cc1cc(/C=N/n2cnnc2)c(C)n1-c1cc(Cl)ccc1Cl the results were 5HT1a antag 52, HTR1E agonist inactive, 5HT1E antag 40, S1P3 agonist inactive, S1P1 ag-PAM inactive and 5HT1a ag inactive.
`COc1ccc(-c2cn3c(C)c(C(=O)N4CCCc5ccccc54)sc3n2)cc1` gave 5HT1a antag inactive, HTR1E agonist inactive, 5HT1E antag inactive, S1P3 agonist inactive, S1P1 ag-PAM 70.5 and 5HT1a ag inactive.
For Cc1cc(NC(=O)CSc2ccc(-c3nc4cc(C)c(C)cc4[nH]3)cn2)no1 the results were 5HT1a antag inactive, HTR1E agonist inactive, 5HT1E antag 31 and 5HT1a ag inactive.
`CCOC(=O)N1CC=C2C(C#N)=C(N)C(C#N)(C#N)[C@H](c3ccc(OCC)c(OCC)c3)[C@H]2C1` gave 5HT1a antag inactive, HTR1E agonist inactive, 5HT1E antag inactive, S1P3 agonist inactive, S1P1 ag-PAM inactive and 5HT1a ag inactive.
`COc1ccc(OC)c(N2C(=O)CC(Cc3ccc(C)cc3)C2=O)c1` (configuration not stated) gave 5HT1a antag inactive, HTR1E agonist inactive, 5HT1E antag inactive, S1P3 agonist inactive, S1P1 ag-PAM inactive and 5HT1a ag inactive.
For O=C(CCNS(=O)(=O)c1cccs1)N1CCc2ccccc2C1 the results were 5HT1a antag inactive, HTR1E agonist inactive, 5HT1E antag inactive, S1P3 agonist inactive, S1P1 ag-PAM inactive and 5HT1a ag inactive.
`CCOC(=O)Cc1csc(NC(=O)CSc2ncnc3c2cnn3-c2ccccc2Cl)n1` gave 5HT1a antag inactive, HTR1E agonist inactive, 5HT1E antag inactive, S1P3 agonist inactive, S1P1 ag-PAM inactive and 5HT1a ag inactive.
For CCC(C)NC(=O)CNC(=O)Cn1c(C)cc2ccccc2c1=O (configuration not stated) the results were 5HT1a antag inactive, HTR1E agonist inactive, 5HT1E antag inactive and 5HT1a ag inactive.
COc1cccc(Cn2nnc(C(=O)NCc3ccc(F)cc3)c2N)c1 was read as 5HT1a antag inactive, HTR1E agonist inactive, 5HT1E antag 32.1, S1P3 agonist inactive, S1P1 ag-PAM inactive and 5HT1a ag inactive.
`O=C(NCc1ccco1)Nc1ccc2nsnc2c1` gave 5HT1a antag 59, HTR1E agonist inactive, 5HT1E antag inactive, S1P3 agonist inactive, S1P1 ag-PAM inactive and 5HT1a ag inactive.
O=C(c1cccc(C(=O)N2CCN(c3ccccc3F)CC2)c1)N1CCN(c2ccccc2F)CC1 was read as 5HT1a antag inactive, HTR1E agonist inactive, 5HT1E antag inactive, S1P3 agonist inactive and 5HT1a ag inactive.
For O=C(NCCC1=CCCCC1)C1CCN(S(=O)(=O)c2cccc3cccnc23)CC1 the results were 5HT1a antag inactive, HTR1E agonist inactive, 5HT1E antag inactive, S1P3 agonist inactive, S1P1 ag-PAM inactive and 5HT1a ag inactive.
For CC(C)OCCCNC(=O)c1cc2c(s1)CS(=O)(=O)C2 the results were 5HT1a antag inactive, HTR1E agonist inactive, 5HT1E antag inactive and 5HT1a ag inactive.
CC1Cc2ccccc2N1C(=O)CSc1nc2c(c(=O)n(C)c(=O)n2C)n1Cc1ccccc1 (configuration not stated) was read as 5HT1a antag inactive, HTR1E agonist inactive, 5HT1E antag inactive, S1P3 agonist inactive, S1P1 ag-PAM inactive and 5HT1a ag inactive.
COc1ccccc1N1CCN(Cc2cc(Br)c(O)c3ncccc23)CC1 was read as 5HT1a antag 65, HTR1E agonist 14, 5HT1E antag 38, S1P3 agonist inactive, S1P1 ag-PAM inactive and 5HT1a ag inactive.
Screening c1ccc2c(c1)[nH]c1nc(SCCN3CCOCC3)nnc12 returned 5HT1a antag inactive, HTR1E agonist inactive, 5HT1E antag inactive, S1P3 agonist inactive and 5HT1a ag inactive.
Screening Nc1ccc(N2CCOCC2)c(Cl)c1 returned 5HT1a antag inactive, HTR1E agonist inactive, 5HT1E antag inactive, S1P3 agonist inactive, S1P1 ag-PAM 93 and 5HT1a ag inactive.
Screening CS(=O)(=O)c1nc(-c2cccs2)cc(C(F)(F)F)n1 returned 5HT1a antag 110, HTR1E agonist inactive, 5HT1E antag 106 and 5HT1a ag inactive.
For CN(C)c1ccc(-c2nn3c(-c4ccccc4Cl)nnc3s2)cc1 the results were 5HT1a antag 44.8, HTR1E agonist inactive, 5HT1E antag 75.3, S1P3 agonist inactive, S1P1 ag-PAM inactive and 5HT1a ag inactive.
For CCOC(=O)C1CCN(c2ncnc3c2oc2ccccc23)CC1 the results were 5HT1a antag inactive, HTR1E agonist inactive, 5HT1E antag inactive, S1P3 agonist inactive, S1P1 ag-PAM 96.8 and 5HT1a ag inactive.
For Cc1cc2nc(NC3=NCN(Cc4cccnc4)CN3)nc(C)c2cc1C the results were 5HT1a antag inactive, HTR1E agonist inactive, 5HT1E antag inactive, S1P3 agonist inactive, S1P1 ag-PAM inactive and 5HT1a ag inactive.
`CCCCOC(=O)Nc1ccc(S(=O)(=O)Nc2nc(C)cc(C)n2)cc1` gave HTR1E agonist 12, 5HT1E antag inactive, S1P3 agonist inactive, S1P1 ag-PAM inactive and 5HT1a ag inactive.
C=COCCNC(=O)Nc1ccc(Cl)c(Cl)c1 was read as 5HT1a antag inactive, HTR1E agonist inactive, 5HT1E antag inactive, S1P3 agonist inactive, S1P1 ag-PAM inactive and 5HT1a ag inactive.
For c1ccc(N2CCN(c3ncnc4c3oc3ccccc34)CC2)cc1 the results were 5HT1a antag inactive, HTR1E agonist inactive, 5HT1E antag inactive, S1P3 agonist inactive, S1P1 ag-PAM 60.6 and 5HT1a ag inactive.
For COC(=O)c1cc2sc(Cl)cc2n1CC(=O)Nc1cccc(SC)c1 the results were 5HT1a antag 48.0, HTR1E agonist inactive, 5HT1E antag inactive, S1P3 agonist inactive, S1P1 ag-PAM inactive and 5HT1a ag inactive.
`CCSc1nc2cc(C(=O)OC)ccc2c(=O)n1CC` gave 5HT1a antag inactive, HTR1E agonist inactive, 5HT1E antag inactive, S1P3 agonist inactive and 5HT1a ag inactive.
`CN(C)CCNC(=O)c1c(O)c2c([nH]c1=O)CCCC2` gave 5HT1a antag inactive, HTR1E agonist 11, 5HT1E antag inactive, S1P3 agonist inactive, S1P1 ag-PAM inactive and 5HT1a ag inactive.
